In PMC6407750 (Targeted Oncology, 2019):
Read-outs that look alike come from different tables or passages of the source. One block for each compound: values may come before it.

Experiments:
[1] = format: in vivo, human; conditions: for AUC(0-inf): AUC0–∞,obs; for Tmax: median [range]
Method in brief: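 Sixteen advanced solid tumour patients were enrolled. Each received a single oral 200 mg tablet after an overnight fast, either with ~240 mL water or directly after a ~950 kcal high-fat breakfast eaten within 30 min. No food was given for 4 h. Order was randomized, with a 7-day washout. Plasma was sampled predose and 0.5–48 h and measured by LC–MS/MS (detection limit 1 nM). Parameters were derived by non-compartmental analysis, with adjusted geometric mean ratios and 90% CI.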

[2] = format: in vivo, human; conditions: single 200 mg dose; for AUC(0-inf) / Cmax / half-life: human, plasma, oral, 200 mg; for AUC(0-inf): AUC0–∞,obs; for AUC(0-inf) / Cmax: adjusted geometric mean; for half-life: t½, geometric mean [coefficient of variation (%)]
Method in brief: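 Sixteen advanced solid tumour patients, fasted overnight and for 4 h post-dose, received 200 mg as an intact tablet or as the uncrushed tablet shaken to full dispersion in 20 mL of sucralose 4 mg/mL, menthol 2 mg/mL and benzoic acid 1 mg/mL, undiluted. Order was randomized, with a 7-day washout. Plasma was sampled predose to 48 h by LC–MS/MS. Analysis was non-compartmental, with adjusted geometric mean ratios and 90% CI.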

[3] = single dose, primarily Caucasian subjects, fasted state; cited from earlier work
[4] = administered with food compared to a fasted state; cited from earlier work
[5] = single 200 mg tablet, fed versus fasted

t½ ([1]; fasted, single 200 mg tablet, geometric mean [coefficient of variation (%)], n=15): 18.0 (22.6) h | Cmax ([1]; fed, single 200 mg tablet, plasma, adjusted geometric mean): 1640 nM | Cmax ([1]; human, plasma, oral, 200 mg): 1870 nM | half-life ([1]; human, plasma, oral, 200 mg): 18 h | AUC(0-inf) ([1]; human, plasma, oral, 200 mg, fasted, single 200 mg tablet, adjusted geometric mean): 39.9 µM·h | AUC(0-inf) ([1]; human, plasma, oral, 200 mg, fed, single 200 mg tablet, adjusted geometric mean): 39.2 µM·h | Tmax ([1]; human, plasma, oral, 200 mg, fasted, single 200 mg tablet, n=15): 3 h | Tmax ([1]; human, plasma, oral, 200 mg, fed (high-calorie meal), single 200 mg tablet, n=15): 4 h | tmax and t½ after a high-calorie meal compared with fasted patients ([1]; single 200 mg tablet): not different | AUC0-tz adjusted GMR (90% CI) [fed/fasted] [1, 5]: 92.46 (74.24–115.16) % | AUC0–∞,obs adjusted GMR (90% CI) [fed/fasted] [1, 5]: 98.17 (78.53–122.74) % | Cmax adjusted GMR (90% CI) [fed/fasted] [1, 5]: 87.34 (71.04–107.38) % | AUC(0-inf) ([2]; liquid dispersion, fasted): 31.5 µM·h | AUC(0-inf) ([2]; tablet, fasted): 32 µM·h | Cmax ([2]; liquid dispersion, fasted): 1610 nM | Cmax ([2]; tablet, fasted): 1720 nM | half-life ([2]; liquid dispersion, fasted): 18.4 h | half-life ([2]; tablet, fasted): 19.5 h | AUC0-tz adjusted GMR (90% CI) [tablet/liquid] ([2]; fasted): 99.98 (92.28–108.33) % | AUC0–∞,obs adjusted GMR (90% CI) [tablet/liquid] ([2]; fasted): 101.65 (93.57–110.42) % | Cmax adjusted GMR (90% CI) [tablet/liquid] ([2]; fasted): 107.15 (98.79–116.22) % | tmax and t½, effect of dispersing in a liquid ([2]; liquid dispersion vs tablet): not affected
Compound: COc1cc(C(=O)NC2CCN(C)CC2)c(F)cc1Nc1ncc(C(F)(F)F)c(Oc2cccc3c2C(=O)N(C)C3)n1 [BI 853520]
observed terminal half-life (t½) [3]: 19 h

Compound: C[C@]12CC[C@H](O)CC1=CC[C@@H]1[C@@H]2CC[C@]2(C)C(c3cccnc3)=CC[C@@H]12 [abiraterone]
increase in the area under the plasma concentration–time curve (AUC) [4]: 1000%
